Reference: ChEMBL document CHEMBL3259728, “Design, synthesis and biological evaluation of some novel substituted quinazolines as antitumor agents” (2014)

Legend:
Type in all cases: functional
[1] = Growth inhibition of human BT549 cells assessed as cell growth at 10^-5 M after 48 hrs by SRB assay; conditions: BT-549, 48 h, read-out: Activity
Method in brief: (§1)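 Five-dose NCI panel protocol. Each dose (10^-4 to 10^-8 M, 10-fold steps) was given as 48 h continuous exposure, and protein was measured by SRB staining. Percentage growth at each level is [(Ti−Tz)/(C−Tz)]×100, where Tz is time-zero absorbance and C is untreated control.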

SK-MEL-5 [2] = assay: Growth inhibition of human SK-MEL-5 cells assessed as cell growth at 10^-8 M after 48 hrs by SRB assay; conditions: SK-MEL-5, 48 h, read-out: Activity
M14 = assay: Growth inhibition of human M14 cells assessed as cell growth at 10^-8 M after 48 hrs by SRB assay; conditions: M14, 48 h, read-out: Activity
SR [3] = assay: Growth inhibition of human SR cells assessed as cell growth at 10^-8 M after 48 hrs by SRB assay; conditions: read-out: Activity
CAKI-1 = assay: Growth inhibition of human CAKI-1 cells assessed as cell growth at 10^-5 M after 48 hrs by SRB assay; conditions: CAKI-1, 48 h, read-out: Activity; method in brief: as §1
[4] = Growth inhibition of human NCI-ADR-RES cells assessed as cell growth at 10^-5 M after 48 hrs by SRB assay; conditions: read-out: Activity
SK-MEL-5 [5] = assay: Growth inhibition of human SK-MEL-5 cells assessed as cell growth at 10^-5 M after 48 hrs by SRB assay; conditions: SK-MEL-5, 48 h, read-out: Activity
ACHN = assay: Growth inhibition of human ACHN cells assessed as cell growth at 10^-6 M after 48 hrs by SRB assay; conditions: read-out: Activity; method in brief: as §1
[6] = Growth inhibition of human OVCAR3 cells assessed as cell growth at 10^-6 M after 48 hrs by SRB assay; conditions: OVCAR-3, 48 h, read-out: Activity
[7] = Growth inhibition of human UO31 cells assessed as cell growth at 10^-5 M after 48 hrs by SRB assay; conditions: UO-31, 48 h, read-out: Activity
SR [8] = assay: Growth inhibition of human SR cells assessed as cell growth at 10^-6 M after 48 hrs by SRB assay; conditions: read-out: Activity
PC-3 = assay: Growth inhibition of human PC3 cells assessed as cell growth at 10^-7 M after 48 hrs by SRB assay; conditions: PC-3, 48 h, read-out: Activity
HT-29 = assay: Growth inhibition of human HT-29 cells assessed as cell growth at 10^-7 M after 48 hrs by SRB assay; conditions: HT-29, 48 h, read-out: Activity
NCI-H226 = assay: Growth inhibition of human NCI-H226 cells assessed as cell growth at 10^-7 M after 48 hrs by SRB assay; conditions: NCI-H226, 48 h, read-out: Activity
[9] = Cytotoxicity against human OVCAR8 cells after 48 hrs by SRB assay; conditions: OVCAR-8, 48 h
Method in brief: (§2)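 NCI 60-cell-line panel of human tumour lines from nine cancer types. Continuous 48 h exposure at five 10-fold dilutions from 10^-4 to 10^-8 M, with 5-FU as positive control. SRB protein stain read spectrophotometrically at time zero, untreated control and each concentration. GI50, TGI and LC50 were derived from the [(Ti−Tz)/(C−Tz)]×100 growth relations, and out-of-range values are given as > or < the tested limits.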

SW-620 = assay: Growth inhibition of human SW620 cells assessed as cell growth at 10^-6 M after 48 hrs by SRB assay; conditions: SW-620, 48 h, read-out: Activity
MDA-MB-231 = assay: Cytotoxicity against human MDA-MB-231 cells after 48 hrs by SRB assay; conditions: MDA-MB-231, 48 h; method in brief: as §2
[10] = Growth inhibition of human HOP92 cells assessed as cell growth at 10^-6 M after 48 hrs by SRB assay; conditions: HOP-92, 48 h, read-out: Activity
MDA-MB-468 [11] = assay: Cytotoxicity against human MDA-MB-468 cells after 48 hrs by SRB assay; conditions: MDA-MB-468, 48 h; method in brief: as §2
MDA-MB-468 [12] = assay: Growth inhibition of human MDA-MB-468 cells assessed as cell growth at 10^-7 M after 48 hrs by SRB assay; conditions: MDA-MB-468, 48 h, read-out: Activity
T47D = assay: Growth inhibition of human T47D cells assessed as cell growth at 10^-7 M after 48 hrs by SRB assay; conditions: read-out: Activity
[13] = Growth inhibition of human UACC62 cells assessed as cell growth at 10^-7 M after 48 hrs by SRB assay; conditions: UACC-62, 48 h, read-out: Activity
U-251 = assay: Growth inhibition of human U251 cells assessed as cell growth at 10^-7 M after 48 hrs by SRB assay; conditions: U-251, 48 h, read-out: Activity
NCI-H460 [14] = assay: Growth inhibition of human NCI-H460 cells assessed as cell growth at 10^-7 M after 48 hrs by SRB assay; conditions: NCI-H460, 48 h, read-out: Activity
[15] = Growth inhibition of human EKVX cells assessed as cell growth at 10^-7 M after 48 hrs by SRB assay; conditions: read-out: Activity
[16] = Growth inhibition of human Hs578T cells assessed as cell growth at 10^-8 M after 48 hrs by SRB assay; conditions: Hs-578T, read-out: Activity
[17] = Cytotoxicity against human HCT15 cells after 48 hrs by SRB assay; conditions: HCT-15, 48 h; method in brief: as §2
NCI-H460 [18] = assay: Cytotoxicity against human NCI-H460 cells after 48 hrs by SRB assay; conditions: NCI-H460, 48 h; method in brief: as §2
SN12C = assay: Growth inhibition of human SN12C cells assessed as cell growth at 10^-4 M after 48 hrs by SRB assay; conditions: read-out: Activity
[19] = Growth inhibition of human OVCAR5 cells assessed as cell growth at 10^-4 M after 48 hrs by SRB assay; conditions: OVCAR-5, 48 h, read-out: Activity
SK-MEL-28 = assay: Growth inhibition of human SK-MEL-28 cells assessed as cell growth at 10^-4 M after 48 hrs by SRB assay; conditions: SK-MEL-28, 48 h, read-out: Activity
[20] = read-out: LC50 (the source's name)
[21] = read-out: pLC50 (the source's name) (converted)

Cc1ccc(-c2nc3ccc(Cl)cc3c(=O)n2/N=C/c2ccccc2)cc1
growth at 10 µM [1]: 90%
growth at 0.01 µM (SK-MEL-5 [2]): 94%
growth at 0.01 µM (M14): 95%
growth at 0.01 µM (SR [3]): 96%
growth at 10 µM (CAKI-1): 38%
growth at 10 µM [4]: 48%
growth at 10 µM (SK-MEL-5 [5]): 57%
growth at 1 µM (ACHN): 40%
growth at 1 µM [6]: 94%
growth at 10 µM [7]: 42%
growth at 1 µM (SR [8]): 52%
growth at 0.1 µM (PC-3): 90%
growth at 0.1 µM (HT-29): 93%
growth at 0.1 µM (NCI-H226): 82%
GI50 ([9]; read-out: GI50): 4.58 µM
CC50 [9, 20]: > 100 µM
TGI ([9]; read-out: TGI): > 100 µM
GI50 ([9]; read-out: pGI50 (converted)): 4.57 µM
CC50 [9, 21]: > 100 µM
TGI ([9]; read-out: pTGI): > 100 µM
growth at 1 µM (SW-620): 89%
GI50 (MDA-MB-231; read-out: GI50): 4.21 µM
LC50 (MDA-MB-231; read-out: LC50): > 100 µM
TGI (MDA-MB-231; read-out: TGI): > 100 µM
GI50 (MDA-MB-231; read-out: pGI50 (converted)): 4.17 µM
LC50 (MDA-MB-231; read-out: pLC50 (converted)): > 100 µM
TGI (MDA-MB-231; read-out: pTGI): > 100 µM
growth at 1 µM [10]: 85%
GI50 (MDA-MB-468 [11]; read-out: GI50): 57.6 µM
LC50 (MDA-MB-468 [11]; read-out: LC50): > 100 µM
TGI (MDA-MB-468 [11]; read-out: TGI): > 100 µM
GI50 (MDA-MB-468 [11]; read-out: pGI50 (converted)): 57.5 µM
LC50 (MDA-MB-468 [11]; read-out: pLC50 (converted)): > 100 µM
TGI (MDA-MB-468 [11]; read-out: pTGI): > 100 µM
growth at 0.1 µM (MDA-MB-468 [12]): 93%
growth at 0.1 µM (T47D): 88%
growth at 0.1 µM [13]: 88%
growth at 0.1 µM (U-251): 99%
growth at 0.1 µM (NCI-H460 [14]): 99%
growth at 0.1 µM [15]: 79%
growth at 0.01 µM [16]: 87%
GI50 ([17]; read-out: GI50): > 100 µM
CC50 [17, 20]: > 100 µM
TGI ([17]; read-out: TGI): > 100 µM
GI50 ([17]; read-out: pGI50 (converted)): > 100 µM
CC50 [17, 21]: > 100 µM
TGI ([17]; read-out: pTGI): > 100 µM
GI50 (NCI-H460 [18]; read-out: GI50): 3.68 µM
CC50 (NCI-H460 [18]; [20]): > 100 µM
TGI (NCI-H460 [18]; read-out: TGI): > 100 µM
GI50 (NCI-H460 [18]; read-out: pGI50 (converted)): 3.72 µM
CC50 (NCI-H460 [18]; [21]): > 100 µM
TGI (NCI-H460 [18]; read-out: pTGI): > 100 µM
growth at 100 µM (SN12C): 42%
growth at 100 µM [19]: 61%
growth at 100 µM (SK-MEL-28): 27%
